Assay results of several laboratories.
Observed: cell growth or viability

For CCCCC/C=C\C/C=C\C/C=C\C/C=C\CCCC(=O)NCCO, the IC50 was ~11400 nM (ReNcell VM; imaging; 24 h).
For C[C@H]1CN(c2ccncc2NC(=O)c2ccc(F)c(-c3c(F)cccc3F)n2)C[C@@H](N)[C@@H]1O, the GI50 was 156 nM (RPMI-8226; thymidine uptake).
With Cc1cc(N(CCOS(C)(=O)=O)CCOS(C)(=O)=O)ccc1C=O the IC50 was 0.263 µg/mL (ACHN).
For CC(C)C[C@H](NC(=O)OCc1ccccc1)C(=O)N[C@@H](CC(C)C)C(=O)N[C@@H](CC(C)C)C(=O)C(=O)Nc1cccc2ncccc12, the IC50 was 134 nM (RPMI-8226; MTS; 72 h).
With CCOP(=S)(OCC)Oc1nc(Cl)c(Cl)cc1Cl the IC50 was ~11600 nM (ReNcell VM; imaging; 24 h).
COc1cc2c3c(n(CCCNCCO)c(=O)c2cc1OC)-c1cc2c(cc1C3=O)OCO2 gave a GI50 of 500 nM (OVCAR-3).
O=C(O)CCCc1ccc(N(CCCl)CCCl)cc1 has an IC50 of 29400 nM (OVCAR-3; CCK-8; 48 h).
CC(C)C[C@H](NC(=O)OCc1ccccc1)C(=O)N[C@@H](Cc1ccccc1)C(=O)N[C@@H](CC(C)C)C(=O)C(=O)Nc1ccccc1 has an IC50 of 843 nM (RPMI-8226; MTS; 72 h).
